Reference: ChEMBL document CHEMBL5260822, “Structure-based design and synthesis of 2,4-diaminopyrimidines as EGFR L858R/T790M selective inhibitors for NSCLC” (Eur J Med Chem, 2017)
pIC50: −log10 of the molar value.

What was measured:
[1] = molecular target: Epidermal growth factor receptor (Homo sapiens, UniProt P00533, L858R/T790M); experiment: Inhibition of EGFR L858R/T790M mutant (unknown origin) expressed in baculovirus expression system by ELISA
[2] = molecular target: Epidermal growth factor receptor (Homo sapiens, UniProt P00533); experiment: Inhibition of wild type EGFR (unknown origin) expressed in baculovirus expression system by ELISA
[3] = organism: Homo sapiens; experiment: Selectivity ratio, ratio of IC50 for inhibition of wild type EGFR (unknown origin) to IC50 for inhibition of EGFR L858R/T790M mutant (unknown origin)
How it was run: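 EGFR WT and L858R/T790M kinase domains expressed in a baculovirus system and purified on Ni-NTA. Kinase activity measured by ELISA-based EGFR tyrosine kinase assay; at least three independent determinations, mean ± SD.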

[4] = molecular target: Epidermal growth factor receptor (Homo sapiens, UniProt P00533, T790M); experiment: Inhibition of EGFR T790M mutant (unknown origin) expressed in baculovirus expression system by ELISA
[5] = system: NCI-H1975; experiment: Antiproliferative activity against human NCI-H1975 cells harboring EGFR L858R/T790M double mutant assessed as inhibition of cell proliferation incubated for 72 hrs by sulforhodamine B colorimetric assay; type: functional, cell-based; details: NCI-H1975, 72 h
[6] = system: A-431; experiment: Antiproliferative activity against human A-431 cells harboring wild type EGFR assessed as inhibition of cell proliferation incubated for 72 hrs by sulforhodamine B colorimetric assay; type: functional, cell-based; details: A-431, 72 h

Sequence of Epidermal growth factor receptor (Homo sapiens, UniProt P00533, T790M) (P00533 25-1210 T790M limits assumed): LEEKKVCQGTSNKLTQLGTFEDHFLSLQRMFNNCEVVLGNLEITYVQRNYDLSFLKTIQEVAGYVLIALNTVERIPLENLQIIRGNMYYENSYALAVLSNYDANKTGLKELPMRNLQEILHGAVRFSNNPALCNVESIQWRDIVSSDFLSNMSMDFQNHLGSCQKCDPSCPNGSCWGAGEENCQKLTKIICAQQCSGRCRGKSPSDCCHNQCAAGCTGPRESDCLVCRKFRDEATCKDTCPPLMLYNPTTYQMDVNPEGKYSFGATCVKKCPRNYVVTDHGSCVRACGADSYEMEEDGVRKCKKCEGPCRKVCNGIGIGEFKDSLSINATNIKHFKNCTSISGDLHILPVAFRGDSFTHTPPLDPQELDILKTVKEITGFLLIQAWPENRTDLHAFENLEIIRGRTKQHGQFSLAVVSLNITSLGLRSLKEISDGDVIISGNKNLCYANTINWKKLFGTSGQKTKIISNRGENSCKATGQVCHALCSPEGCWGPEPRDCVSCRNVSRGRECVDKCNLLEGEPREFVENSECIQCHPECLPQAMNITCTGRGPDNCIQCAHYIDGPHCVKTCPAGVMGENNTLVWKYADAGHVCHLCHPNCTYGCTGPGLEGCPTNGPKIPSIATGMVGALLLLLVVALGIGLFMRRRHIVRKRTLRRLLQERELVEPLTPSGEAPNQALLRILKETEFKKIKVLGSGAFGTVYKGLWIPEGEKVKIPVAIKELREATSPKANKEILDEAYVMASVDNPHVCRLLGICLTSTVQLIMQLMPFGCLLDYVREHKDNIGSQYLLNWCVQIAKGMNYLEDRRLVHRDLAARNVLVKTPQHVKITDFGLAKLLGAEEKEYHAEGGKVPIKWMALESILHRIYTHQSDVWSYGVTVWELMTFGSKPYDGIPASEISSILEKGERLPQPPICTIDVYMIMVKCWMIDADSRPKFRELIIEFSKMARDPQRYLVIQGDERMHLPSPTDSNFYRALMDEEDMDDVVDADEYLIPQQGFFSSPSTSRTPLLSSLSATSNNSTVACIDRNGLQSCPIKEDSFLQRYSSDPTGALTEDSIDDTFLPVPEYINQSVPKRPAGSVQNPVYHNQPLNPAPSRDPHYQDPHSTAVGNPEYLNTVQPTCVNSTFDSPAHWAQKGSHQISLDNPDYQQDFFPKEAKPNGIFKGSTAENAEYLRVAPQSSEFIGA
Sequence of Epidermal growth factor receptor (Homo sapiens, UniProt P00533, L858R/T790M) (P00533 25-1210 T790M/L858R limits assumed): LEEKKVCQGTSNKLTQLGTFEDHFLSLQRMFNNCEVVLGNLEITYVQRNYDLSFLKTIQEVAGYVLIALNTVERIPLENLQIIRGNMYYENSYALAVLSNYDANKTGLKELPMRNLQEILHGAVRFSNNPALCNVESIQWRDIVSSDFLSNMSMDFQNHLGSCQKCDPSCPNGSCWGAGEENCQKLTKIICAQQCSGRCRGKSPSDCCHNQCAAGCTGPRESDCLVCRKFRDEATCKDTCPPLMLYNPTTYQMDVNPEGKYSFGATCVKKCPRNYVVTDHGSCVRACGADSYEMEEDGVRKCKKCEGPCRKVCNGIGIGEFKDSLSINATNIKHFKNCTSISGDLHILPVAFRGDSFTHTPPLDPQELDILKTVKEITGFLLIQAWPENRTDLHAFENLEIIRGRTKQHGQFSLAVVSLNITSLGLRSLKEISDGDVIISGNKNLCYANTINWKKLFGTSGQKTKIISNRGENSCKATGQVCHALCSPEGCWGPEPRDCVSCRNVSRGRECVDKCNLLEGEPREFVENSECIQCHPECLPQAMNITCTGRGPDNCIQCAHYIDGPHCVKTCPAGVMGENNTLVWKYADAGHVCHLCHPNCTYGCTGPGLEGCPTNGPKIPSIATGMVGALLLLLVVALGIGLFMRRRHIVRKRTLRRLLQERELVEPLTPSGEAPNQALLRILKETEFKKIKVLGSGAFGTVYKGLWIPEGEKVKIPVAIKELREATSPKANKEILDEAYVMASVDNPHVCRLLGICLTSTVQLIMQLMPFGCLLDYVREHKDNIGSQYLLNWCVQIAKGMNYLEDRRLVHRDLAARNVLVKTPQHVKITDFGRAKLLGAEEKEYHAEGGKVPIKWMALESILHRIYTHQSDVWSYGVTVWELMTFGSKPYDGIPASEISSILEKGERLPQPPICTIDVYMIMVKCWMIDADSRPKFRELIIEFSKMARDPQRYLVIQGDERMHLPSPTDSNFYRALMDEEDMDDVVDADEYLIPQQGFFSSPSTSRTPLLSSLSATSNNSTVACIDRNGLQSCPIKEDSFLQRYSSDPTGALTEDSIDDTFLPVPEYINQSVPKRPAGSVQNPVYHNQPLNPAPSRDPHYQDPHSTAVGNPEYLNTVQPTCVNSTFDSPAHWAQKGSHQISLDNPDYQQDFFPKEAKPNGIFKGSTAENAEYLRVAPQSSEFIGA
Sequence of Epidermal growth factor receptor (Homo sapiens, UniProt P00533) (P00533 whole entry): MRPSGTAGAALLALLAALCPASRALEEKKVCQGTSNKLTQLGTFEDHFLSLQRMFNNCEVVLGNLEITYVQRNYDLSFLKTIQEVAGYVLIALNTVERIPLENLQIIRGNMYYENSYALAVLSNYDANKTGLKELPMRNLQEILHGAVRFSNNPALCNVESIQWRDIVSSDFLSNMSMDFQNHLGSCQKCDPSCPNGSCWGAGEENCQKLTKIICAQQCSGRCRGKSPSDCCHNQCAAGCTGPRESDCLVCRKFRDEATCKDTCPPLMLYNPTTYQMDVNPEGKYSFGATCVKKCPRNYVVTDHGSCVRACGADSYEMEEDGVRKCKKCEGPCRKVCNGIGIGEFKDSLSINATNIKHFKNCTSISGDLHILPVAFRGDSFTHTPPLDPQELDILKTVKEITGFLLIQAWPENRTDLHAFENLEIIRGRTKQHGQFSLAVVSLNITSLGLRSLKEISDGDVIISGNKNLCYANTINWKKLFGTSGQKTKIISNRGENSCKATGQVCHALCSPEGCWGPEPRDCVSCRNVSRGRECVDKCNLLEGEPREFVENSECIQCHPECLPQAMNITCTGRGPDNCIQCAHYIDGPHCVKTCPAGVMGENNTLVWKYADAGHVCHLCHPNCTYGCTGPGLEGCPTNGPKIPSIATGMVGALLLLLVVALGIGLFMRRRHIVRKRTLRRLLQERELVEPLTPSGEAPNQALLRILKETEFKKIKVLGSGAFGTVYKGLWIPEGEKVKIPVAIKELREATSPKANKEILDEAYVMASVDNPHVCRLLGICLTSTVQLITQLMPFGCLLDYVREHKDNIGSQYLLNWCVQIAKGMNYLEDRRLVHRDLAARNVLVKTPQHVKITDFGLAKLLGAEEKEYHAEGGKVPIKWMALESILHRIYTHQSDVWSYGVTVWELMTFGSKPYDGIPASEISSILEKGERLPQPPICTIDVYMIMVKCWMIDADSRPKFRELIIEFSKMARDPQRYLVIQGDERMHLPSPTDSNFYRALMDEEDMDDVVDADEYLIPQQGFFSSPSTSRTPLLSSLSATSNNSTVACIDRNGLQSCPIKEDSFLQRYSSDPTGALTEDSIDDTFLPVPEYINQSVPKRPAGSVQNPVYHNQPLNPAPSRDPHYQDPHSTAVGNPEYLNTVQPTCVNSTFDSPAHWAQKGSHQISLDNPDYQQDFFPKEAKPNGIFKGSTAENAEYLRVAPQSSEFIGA

Work on CN1CCN(c2ccc(Nc3ncc(Br)c(Nc4ccc5nccnc5c4)n3)cc2)CC1 yielded a pIC50 [1] of 6.63, a pIC50 [2] of 6.39 and a Ratio IC50 [3] of 2.
In the case of CN1CCN(c2ccc(Nc3ncc(Br)c(Nc4ccc5ccn(C)c5c4)n3)cc2)CC1, the pIC50 [1] was 7.68, the pIC50 [2] was 5.89 and the Ratio IC50 [3] was 62.
In the case of CN1CCN(c2ccc(Nc3ncc(Br)c(Nc4ccc5[nH]ccc5c4)n3)cc2)CC1, the pIC50 [4] was 7.28, the pIC50 [1] was 7.46 and the pIC50 [2] was less than 6.00. It also gave a Ratio IC50 [3] of 23.
COc1cnc(Nc2ccc(N3CCN(C)CC3)cc2)nc1Nc1ccc2[nH]ccc2c1 gave a pIC50 [4] of 6.65, a pIC50 [1] of 6.81 and a pIC50 [2] of less than 6.00.
CN1CCN(c2ccc(Nc3ncc(Br)c(Nc4ccc5[nH]c(Cc6cccc(F)c6)cc5c4)n3)cc2)CC1 showed a pIC50 [1] of 7.31, a pIC50 [2] of 6.49 and a Ratio IC50 [3] of 7.
In the case of CN1CCN(c2ccc(Nc3ncc([N+](=O)[O-])c(Nc4ccc5[nH]ccc5c4)n3)cc2)CC1, the pIC50 [4] was less than 6.00, the pIC50 [1] was 6.04 and the pIC50 [2] was less than 6.00.
In the case of C=CC(=O)Nc1cc(Nc2ncc(Br)c(Nc3ccc4c(c3)CCC4)n2)ccc1N(C)CCN(C)C, the pIC50 [5] was 6.97, the pIC50 [1] was 9.22 and the pIC50 [2] was 7.58. It also gave a pIC50 [6] of 6.59.
C=CC(=O)Nc1cccc(Oc2nc(Nc3ccc(N4CCN(C)CC4)cc3OC)ncc2Cl)c1 showed a pIC50 [5] of 6.89 and a pIC50 [6] of 5.89.
Work on CN1CCN(c2ccc(Nc3ncc(Br)c(Nc4ccc5[nH]ncc5c4)n3)cc2)CC1 yielded a pIC50 [1] of 7.41, a pIC50 [2] of 6.41 and a Ratio IC50 [3] of 10.
Cc1cnc(Nc2ccc(N3CCN(C)CC3)cc2)nc1Nc1ccc2[nH]ccc2c1 gave a pIC50 [4] of 6.71, a pIC50 [1] of 6.77 and a pIC50 [2] of less than 6.00.
CN1CCN(c2ccc(Nc3ncc(F)c(Nc4ccc5[nH]ccc5c4)n3)cc2)CC1 gave a pIC50 [4] of 6.63, a pIC50 [1] of 6.74 and a pIC50 [2] of less than 6.00.
Work on CN1CCN(c2ccc(Nc3ncc(Cl)c(Nc4ccc5[nH]ccc5c4)n3)cc2)CC1 yielded a pIC50 [4] of 6.98, a pIC50 [1] of 7.34 and a pIC50 [2] of 6.25.
CN1CCN(c2ccc(Nc3ncc(Br)c(Nc4ccc5cn[nH]c5c4)n3)cc2)CC1 showed a pIC50 [1] of 7.37, a pIC50 [2] of 5.96 and a Ratio IC50 [3] of 26.
CN1CCN(c2ccc(Nc3ncc(Br)c(Nc4ccc5ncccc5c4)n3)cc2)CC1 was tested, and the pIC50 [1] was 5.11 and the pIC50 [2] was less than 5.00.
CC(=O)N1CCc2cc(Nc3nc(Nc4ccc(N5CCN(C)CC5)cc4)ncc3Br)ccc21 was tested, and the pIC50 [1] was 5.22, the pIC50 [2] was 4.84 and the Ratio IC50 [3] was 2.
CN1CCN(c2ccc(Nc3ncc(Br)c(Nc4ccc5cc[nH]c5c4)n3)cc2)CC1 was tested, and the pIC50 [1] was 7.72, the pIC50 [2] was 5.85 and the Ratio IC50 [3] was 74.
CN1CCN(c2ccc(Nc3ncc(Br)c(Nc4ccc5c(c4)CCC5)n3)cc2)CC1 showed a pIC50 [1] of 7.46, a pIC50 [2] of 5.17 and a Ratio IC50 [3] of 194.
For CN1CCN(c2ccc(Nc3ncc(C(F)(F)F)c(Nc4ccc5[nH]ccc5c4)n3)cc2)CC1, the pIC50 [4] was 6.99, the pIC50 [1] was 6.92 and the pIC50 [2] was less than 6.00.
C=CC(=O)Nc1cc(Nc2ncc(Br)c(Nc3ccc4cc[nH]c4c3)n2)ccc1N1CCN(C)CC1 was tested, and the pIC50 [5] was 6.35, the pIC50 [1] was 7.79 and the pIC50 [2] was 6.63. The pIC50 [6] was 6.97.
With CC(=O)N1CCc2ccc(Nc3nc(Nc4ccc(N5CCN(C)CC5)cc4)ncc3Br)cc21 the pIC50 [1] was 5.07 and the pIC50 [2] was 5.24.
C=CC(=O)Nc1cc(Nc2ncc(Br)c(Nc3ccc4c(c3)CCC4)n2)ccc1N1CCN(C)CC1 showed a pIC50 [5] of 6.51, a pIC50 [1] of 7.56 and a pIC50 [2] of 6.33. The pIC50 [6] was 6.87.
For C=CC(=O)Nc1cc(Nc2ncc(Br)c(Nc3ccc4cc[nH]c4c3)n2)ccc1N(C)CCN(C)C, the pIC50 [5] was 6.95, the pIC50 [1] was 6.70 and the pIC50 [2] was 8.06. The pIC50 [6] was 6.84.
CN1CCN(c2ccc(Nc3nccc(Nc4ccc5[nH]ccc5c4)n3)cc2)CC1 gave a pIC50 [4] of 7.00, a pIC50 [1] of 6.66 and a pIC50 [2] of 7.31.
C=CC(=O)Nc1cc(Nc2ncc(Br)c(Nc3ccc4ccn(C)c4c3)n2)ccc1N1CCN(C)CC1 was tested, and the pIC50 [5] was 6.72 and the pIC50 [6] was 6.70.
